Measurements: ChEMBL document CHEMBL3826885, “Similarities and differences in affinity and binding modes of tricyclic pyrimido- and pyrazinoxanthines at human and rat adenosine receptors” (Bioorg Med Chem, 2016)

What was measured:
Adenosine receptor A2a [1] = target: Adenosine receptor A2a (Rattus norvegicus, UniProt P30543); experiment: Displacement of [3H]MSX2 from adenosine receptor A2a in rat brain striatal membranes; type: cell membranes, Membrane
Summary of the method: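 Native rat receptors: A1 in brain cortical membranes with [3H]CCPA, A2A in brain striatal membranes, from frozen unstripped rat brains. Compounds were first screened at a single high concentration in three independent experiments. Active compounds then had full inhibition curves over at least 3 orders of magnitude of concentration.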

Adenosine receptor A2b [2] = target: T1, Adenosine receptor A2b (Rattus norvegicus, UniProt P29276); experiment: Displacement of [3H]PSB-603 from recombinant rat adenosine receptor A2b expressed in CHO cell membranes
T1 sequence (P29276 whole entry): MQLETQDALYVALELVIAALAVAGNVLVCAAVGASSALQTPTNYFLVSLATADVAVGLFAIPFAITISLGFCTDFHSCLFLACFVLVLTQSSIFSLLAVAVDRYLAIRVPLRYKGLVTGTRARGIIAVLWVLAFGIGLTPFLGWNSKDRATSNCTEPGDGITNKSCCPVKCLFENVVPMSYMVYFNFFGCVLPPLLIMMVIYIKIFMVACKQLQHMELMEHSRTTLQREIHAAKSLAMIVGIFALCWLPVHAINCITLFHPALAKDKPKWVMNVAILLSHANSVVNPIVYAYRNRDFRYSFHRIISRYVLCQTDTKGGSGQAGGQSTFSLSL
Summary of the method: (§1)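 Membranes came from CHO cells expressing recombinant receptors (human A1, A2A, A2B, A3; rat A2B, A3). Radioligands were [3H]CCPA for A1 and [3H]PSB-11 or [3H]NECA for A3. A single high concentration was screened first, in three experiments for A1/A2A and two for A2B/A3.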

[3] = target: T2, Adenosine receptor A1 (Homo sapiens) (UniProt P30542); experiment: Displacement of [3H]CCPA from recombinant human adenosine receptor A1 expressed in CHO cell membranes at 1 uM
T2 sequence (whole entry): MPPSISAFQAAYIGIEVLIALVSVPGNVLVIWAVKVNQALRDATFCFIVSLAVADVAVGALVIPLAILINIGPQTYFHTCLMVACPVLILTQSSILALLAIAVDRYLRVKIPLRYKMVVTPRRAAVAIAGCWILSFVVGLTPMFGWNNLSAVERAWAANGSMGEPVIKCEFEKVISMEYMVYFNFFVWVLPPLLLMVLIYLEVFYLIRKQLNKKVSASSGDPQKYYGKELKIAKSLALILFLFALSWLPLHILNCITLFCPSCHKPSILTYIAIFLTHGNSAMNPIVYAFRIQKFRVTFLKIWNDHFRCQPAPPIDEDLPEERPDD
Summary of the method: as §1, with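 “A2B/A3. Full inhibition curves spanning at least 3 log units were run for potent compounds.” for “A2B/A3.”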

Adenosine receptor A2b [4] = target: T3, Adenosine receptor A2b (Homo sapiens, UniProt P29275); experiment: Displacement of [3H]PSB-603 from recombinant human adenosine receptor A2b expressed in CHO cell membranes; summary of the method: as §1
T3 sequence (P29275 whole entry): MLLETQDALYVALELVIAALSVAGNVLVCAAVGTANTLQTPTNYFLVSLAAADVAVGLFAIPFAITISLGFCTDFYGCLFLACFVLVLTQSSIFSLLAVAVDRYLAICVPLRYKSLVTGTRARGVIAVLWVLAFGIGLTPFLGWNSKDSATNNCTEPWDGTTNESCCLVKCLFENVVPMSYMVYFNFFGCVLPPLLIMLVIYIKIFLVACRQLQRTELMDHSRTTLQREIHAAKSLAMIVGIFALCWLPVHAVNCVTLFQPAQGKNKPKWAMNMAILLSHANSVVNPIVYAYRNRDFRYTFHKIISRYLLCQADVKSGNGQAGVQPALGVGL

[5] = target: T4, Adenosine receptor A2b (Homo sapiens) (UniProt P29275); experiment: Displacement of [3H]PSB-603 from recombinant human adenosine receptor A2b expressed in CHO cell membranes at 1 uM
T4 sequence (whole entry): T3 sequence (P29275 whole entry)
Summary of the method: as §1, with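 “A2B/A3. Full inhibition curves spanning at least 3 log units were run for potent compounds.” for “A2B/A3.”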

[6] = target: T4, Adenosine receptor A2b (Homo sapiens); experiment: Antagonist activity at human adenosine receptor A2b expressed in CHO cell membranes assessed as inhibition of NECA-induced cAMP accumulation incubated for 15 mins in presence of [3H]cAMP by liquid scintillation counting; type: functional
Summary of the method: (§2)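 Stably transfected CHO cells (human A2A or A2B) grown in DMEM-F12 with 10% FCS at 37 °C, 5% CO2. The cells were seeded at 200,000/well, washed after 24 h and held 2 h in HBSS (pH 7.3) with 1 U/ml adenosine deaminase. Ro20-1724 was added to 40 µM final for 15 min, then NECA dilutions ± one fixed test concentration in 2.5% DMSO, in duplicate.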

CHO [7] = experiment: Selectivity ratio of Ki for recombinant human adenosine receptor A1 expressed in CHO cell membranes to Ki for adenosine receptor A1 in rat brain cortical membranes; type: cell-based
CHO [8] = experiment: Selectivity ratio of Ki for recombinant rat adenosine receptor A2b expressed in CHO cell membranes to Ki for recombinant human adenosine receptor A2b expressed in CHO cell membranes; type: cell-based
CHO [9] = experiment: Selectivity ratio of Ki for recombinant rat adenosine receptor A3 expressed in CHO cell membranes to Ki for recombinant human adenosine receptor A3 expressed in CHO cell membranes; type: cell-based
Adenosine receptor A2a [10] = target: Adenosine receptor A2a (Homo sapiens, UniProt P29274); experiment: Antagonist activity at human adenosine receptor A2a expressed in CHO cell membranes assessed as inhibition of NECA-induced cAMP accumulation incubated for 15 mins in presence of [3H]cAMP by liquid scintillation counting; type: functional; summary of the method: as §2
Chain of Adenosine receptor A2a (Homo sapiens, UniProt P29274) (P29274 whole entry): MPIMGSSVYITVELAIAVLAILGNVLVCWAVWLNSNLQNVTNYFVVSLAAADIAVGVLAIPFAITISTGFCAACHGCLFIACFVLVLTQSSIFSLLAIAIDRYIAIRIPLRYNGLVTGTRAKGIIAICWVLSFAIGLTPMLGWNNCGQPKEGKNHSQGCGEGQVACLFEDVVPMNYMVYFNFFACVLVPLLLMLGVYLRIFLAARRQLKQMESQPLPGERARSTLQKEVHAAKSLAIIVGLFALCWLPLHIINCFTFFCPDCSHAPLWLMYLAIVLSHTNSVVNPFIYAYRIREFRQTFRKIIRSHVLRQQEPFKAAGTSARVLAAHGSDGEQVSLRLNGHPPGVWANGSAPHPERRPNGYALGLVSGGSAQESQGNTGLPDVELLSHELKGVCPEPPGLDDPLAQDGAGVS

Chain of Adenosine receptor A2a (Rattus norvegicus, UniProt P30543) (P30543 whole entry): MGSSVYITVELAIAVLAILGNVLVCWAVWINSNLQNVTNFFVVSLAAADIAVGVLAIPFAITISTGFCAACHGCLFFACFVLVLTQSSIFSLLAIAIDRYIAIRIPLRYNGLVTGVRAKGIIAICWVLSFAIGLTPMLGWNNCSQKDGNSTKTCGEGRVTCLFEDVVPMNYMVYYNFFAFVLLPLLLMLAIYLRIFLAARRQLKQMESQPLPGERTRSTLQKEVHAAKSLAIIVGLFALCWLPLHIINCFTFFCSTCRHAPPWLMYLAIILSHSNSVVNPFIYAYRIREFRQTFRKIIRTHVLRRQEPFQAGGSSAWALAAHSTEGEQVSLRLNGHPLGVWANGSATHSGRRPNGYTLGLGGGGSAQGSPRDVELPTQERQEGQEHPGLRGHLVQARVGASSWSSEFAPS

SMILES: CCCCn1c(=O)c2c(nc3n2CCCN3CCc2ccc(OCCN(CC)CC)cc2)n(CCCC)c1=O
- Ki (Adenosine receptor A2a [1]): 0.566 µM
- Ki (Adenosine receptor A2b [2]): 1.1 µM
- inhibition [3]: 27%
- Ki (Adenosine receptor A2b [4]): 0.109 µM
- inhibition [5]: 87%
- Kb [6]: 0.547 µM
- Ratio Ki (CHO [7]): 19
- Ratio Ki (CHO [8]): 10
- Ratio Ki (CHO [9]): > 3

SMILES: CCN(CC)CCOc1ccc(CCN2CCCn3c2nc2c3c(=O)n(C)c(=O)n2C)cc1
- Ki (Adenosine receptor A2a [1]): 0.339 µM
- Ki (Adenosine receptor A2b [2]): > 1 µM
- inhibition [3]: 1%
- Ki (Adenosine receptor A2b [4]): > 1 µM
- inhibition [5]: 6%
- Kb (Adenosine receptor A2a [10]): 0.839 µM
